Consider 167 variants from the RNAGym collection of RNA variant scans (doi:10.1126/science.aae0568).

B1: tRNA (parent)
chain: GUUCCGUUGGCGUAAUGGUAACGCGUCUCCCUCCUAAGGAGAAGACUGCGGGUUCGAGUCCCGUACGGAACG

This sample holds only a part of the variants without activity.

Variants of B1 are the subject of the data set. In words: yeast fitness relative to wild type (ratio to wild type); higher = fitter; tRNA-Arg(CCU), competitive growth, 37 C, YPD. In a few lines: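 Genotype frequency changes were the basis for Darwinian fitness relative to wild type. The frequencies came from 100-nucleotide paired-end sequencing of gene amplicons from the start population and each end population of pooled yeast strains with tRNA-Arg(CCU) gene variants at the native locus. Competition ran in YPD at 37°C for 24 hours in six replicates, genotypes needed ≥ 100 starting reads, and estimates < 0.5 were set to 0.5.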
For the variant A21U C24A C30A C31G A43U U54G C62G, the yeast fitness is at most 0.5.
To C4A A21G belongs 0.974; to U13C A20C A43G, 0.684.
In the case of G6A C61G G67C, the yeast fitness was found to be 0.546.
As to G6C C11G C61U A70U, the yeast fitness is at most 0.5.
As to G10A A45U, the yeast fitness turned out to be 0.673.
In the case of U3C U8G U28G C31A C61U, the yeast fitness was at most 0.5.
In the case of C24A C33A C46U G67U, the yeast fitness is at most 0.5.
For C11G C46G G50C, the yeast fitness was found to be 0.694.
For U53A C66A, the yeast fitness is at most 0.5.
To U8A C27U A40G C55U A57U belongs at most 0.5.
Regarding G44A G56A, the yeast fitness was determined as 1.05.
For the variant A15U C24A G25A U47C G52C C62U C66A A70C, the yeast fitness was at most 0.5.
Regarding U13A C22A A65G, the yeast fitness amounted to 1.06.
With C5G C34U C46A C62U, the yeast fitness is at most 0.5.
Next, G38C G44A: 0.72; A20C A21G C66U: 0.737.
G6A A20C A65G: the yeast fitness was found to be 0.672.
For A20C A21C C62G, the yeast fitness was at most 0.5.
As to G10C C11G U13A A36G C55U, the yeast fitness was at most 0.5.
Next, U3C G56C: 0.67.
Next, G44A G48A: 0.96.
In the case of C5G U8C A36C A43U, the yeast fitness is at most 0.5.
As for C5U A70C, the yeast fitness was 1.06.
As for U7C A20G U32G, the yeast fitness is at most 0.5.
With U3C C62U U64A, the yeast fitness is at most 0.5.
C31A A43U: the yeast fitness amounted to 0.94.
Consider G6A C30U G63A G67A, for which the yeast fitness was at most 0.5.
As for G10C A20C, the yeast fitness turned out to be 0.631.
Next, C4A G17A G41A C66U: 0.508.
Turning to C24A C34U G41A, the yeast fitness is at most 0.5.
Regarding G9A A70U, the yeast fitness was 0.875.
In the case of C5U C11U C30G C61A, the yeast fitness was at most 0.5.
To U2A U13A A14C C33U belongs at most 0.5; to C5U A14C G68C, at most 0.5.
As to C27U G48A A70U, the yeast fitness was found to be 0.775.
Regarding C31G U64A A69C, the yeast fitness is at most 0.5.
As for U2A G48C A65C, the yeast fitness came to 0.593.
To A40G U47C belongs 0.788.
Consider U16C A20C A21U C27G A42U, for which the yeast fitness is at most 0.5.
In the case of U2G C31U G50A C61G C66U A69U, the yeast fitness was at most 0.5.
C30A C33G A45U U59C: the yeast fitness is 0.543.
For U54G, the yeast fitness was determined as 0.641.
To U16G C24U C29G U35C G50A C66U belongs at most 0.5.
Take C22G C31U A70U: the yeast fitness came to 0.661.
Consider C27G A69C, for which the yeast fitness came out at 0.654.
As for C4G U8A G12A G48A A69C A70U, the yeast fitness turned out to be 0.561.
For the variant C66G G68C, the yeast fitness is 0.634.
Next, G6C U13C C33U A42C C60U A69G: 0.665.
Next, C4U G9A A15U A20C C27A A65U: 0.768; C4U U13C C30G C55U: 0.761; U8A G17A C24U A69C: 0.693.
Regarding U2C A57C A69U, the yeast fitness was 0.578.
On to U16G A21C C34A, for which the yeast fitness is at most 0.5.
As to U8C U16G G25A A70G, the yeast fitness is at most 0.5.
Take C4G C31G: the yeast fitness was 0.761.
Regarding U19C G25C C29A G52A, the yeast fitness was at most 0.5.
For the variant C5G G39C A70G, the yeast fitness was found to be 0.596.
In the case of A42U A45U A69C, the yeast fitness was 0.656.
Turning to A14C U32G U64C, the yeast fitness stood at 0.532.
Consider C11U G39C C66U, for which the yeast fitness is 0.558.
For C27U C30G U32C A70U, the yeast fitness was 0.585.
For the variant U3C C30A G51A, the yeast fitness stood at 0.602.
To C4A G68U belongs 0.831.
C55G G56A C61U: the yeast fitness is at most 0.5.
U16C A42U: the yeast fitness was found to be 0.969.
Regarding C5G A40G A57G, the yeast fitness was at most 0.5.
As for G23A C30A C46G, the yeast fitness is 0.706.
For the variant C5G A21G C62U, the yeast fitness is 0.677.
Take A14G C33U A43G: the yeast fitness was at most 0.5.
For the variant A57C G67U, the yeast fitness came out at 0.516.
As for G58C U64A A69C, the yeast fitness was determined as 0.514.
To U19A G25C C33A A37G G48A G68A belongs at most 0.5.
Turning to C11U A40U G50C G58C U59A, the yeast fitness was 0.564.
Next, G17A U47C: 0.774; G12C C33G C34U A36C A43G G52A G58C U64G A65G: at most 0.5.
To U7C C11G C24U G48A A57G C66U A70C belongs at most 0.5.
For the variant G23C C55G C60A, the yeast fitness is at most 0.5.
With A20U G23A G68A A69U A70U, the yeast fitness was at most 0.5.
With G9C U19C, the yeast fitness is 0.764.
Consider U32C C33U A42U, for which the yeast fitness was 0.66.
For A20U C62U A70U, the yeast fitness is 0.65.
On to U7A C11A A14C C34A, for which the yeast fitness was at most 0.5.
U8A A14U G17A G25A: the yeast fitness is at most 0.5.
Take A21U C34G G39A C55U: the yeast fitness is at most 0.5.
As for U19C C31A A37G G50U C62G, the yeast fitness was at most 0.5.
Next, G41A G48A: 0.944.
On to U2C C24U C60A, for which the yeast fitness is at most 0.5.
With C29A G39C A57G C61U C66U, the yeast fitness is 0.561.
Regarding A20G G67U, the yeast fitness is 0.965.
Regarding U2G U19A C66U, the yeast fitness stood at 0.606.
In the case of U13C A14C C60U C62U U64A, the yeast fitness is at most 0.5.
In the case of C27U A36U A43G C46U, the yeast fitness worked out at 0.559.
With G12A C55A G67A A70G, the yeast fitness was at most 0.5.
Take U13C G18A C66G: the yeast fitness is 0.662.
In the case of A15C A21C A45U C61U C66U, the yeast fitness is at most 0.5.
Next, G44C A45G A70G: 0.695; C11U C33U A69U: 0.605; C22G C31A: 0.78.
Next, C49G U54G: 0.625; A15U C30U C62U: 0.572; U7G U28G C34U G38A: at most 0.5.
As to C30U A43U C61G A69C, the yeast fitness was at most 0.5.
As for C22A G58A C60U, the yeast fitness was at most 0.5.
Next, C11G A37U C55U A57C: at most 0.5; A37C G63A: 0.612; C24U G44A U54G G67A: at most 0.5.
Turning to U7G A15G U19C A21G G41A C55A G63C, the yeast fitness is at most 0.5.
In the case of A40U G41A, the yeast fitness was determined as 0.71.
For C22U U35A C66U, the yeast fitness is at most 0.5.
Take A40C G51A G63A A69C: the yeast fitness was at most 0.5.
As for C29G A36G, the yeast fitness was 0.548.
To C4U U16A G23A A36G C49G C61A belongs at most 0.5.
To U13A C30A belongs 1.11; to U47C U59A G63C, 0.58.
As to G52A C55A, the yeast fitness was 0.581.
Take A14G C30G A42U A45G A69U: the yeast fitness was at most 0.5.
Regarding A20U A40C A42U, the yeast fitness is at most 0.5.
Turning to G9C C22U C33G A43U A45U C46G U54A A65U, the yeast fitness was 0.67.
Next, G51C C62G G68A: 0.715; U16A C30U A40C G68A: 0.594; C34U G38C C55A U64C: at most 0.5.
On to C24U, for which the yeast fitness came to 0.983.
As to U7C U32G C49U, the yeast fitness was at most 0.5.
With A20G U28C, the yeast fitness was 0.934.
Regarding C11U U13C A69C, the yeast fitness was found to be 0.737.
G12A G23C G56C C61G: the yeast fitness is at most 0.5.
As for C34A A40G U47A C66G A69C A70C, the yeast fitness is 0.693.
Next, U7C A36C A57U C61A C66A: at most 0.5; U54A C62U: 0.59; U2A A21G G41A A43G: at most 0.5.
Next, C5G U26A A40U G63C: at most 0.5; C5U A42G G51C: 0.549; G10C A20G C24U G38C A57C G63C: at most 0.5.
As for G6C A45U C60A C61A G63A, the yeast fitness is at most 0.5.
Consider C4G C22U G68C, for which the yeast fitness was at most 0.5.
For the variant A45C C55G C61U, the yeast fitness was at most 0.5.
As for G9A C24U A40U A57U, the yeast fitness amounted to 0.514.
For G12A A40C, the yeast fitness was 0.792.
As for C11A C24U U32A U35C C55A G58A, the yeast fitness is at most 0.5.
Next, G9A G23U A42C: at most 0.5; U8C C22G A37G C60A A70G: at most 0.5.
To A15C A21U A70G belongs at most 0.5.
Regarding U3C G17C A40G U54C, the yeast fitness was found to be 0.59.
In the case of U26G G48A C61U A70U, the yeast fitness came to 0.68.
For A15C C55A A65C, the yeast fitness is at most 0.5.
Next, A20C A42C C60A: at most 0.5.
Consider G12C C27A C31G G52C, for which the yeast fitness is at most 0.5.
For G12A A14C C31U C49G C60A, the yeast fitness was at most 0.5.
Next, U13A C33G C55A: at most 0.5.
Consider G6A C22G A42C C62U, for which the yeast fitness is at most 0.5.
Regarding C4U G10C C31G, the yeast fitness was at most 0.5.
For the variant U53C C61G G67A A69C, the yeast fitness amounted to 0.552.
To A14C A15U G18C belongs 0.67.
As for C24U U64C, the yeast fitness came to 0.925.
Turning to A20C C29U A37G A69U, the yeast fitness turned out to be 0.526.
Consider G41U G51C, for which the yeast fitness came to 0.565.
Consider C22U U35A G52A, for which the yeast fitness is at most 0.5.
For A15U C31A A70G, the yeast fitness is at most 0.5.
In the case of A14U C24G G41A G44A, the yeast fitness is at most 0.5.
To U2A U7G C24G C29A A43U U53A A57U A65U belongs at most 0.5; to G10C C24U U64C, at most 0.5.
In the case of U2A C4U G10C C29U U32A A43U, the yeast fitness was at most 0.5.
Regarding C5U C11U U53G G56A C61U, the yeast fitness was at most 0.5.
Consider U13A C62A, for which the yeast fitness was 0.668.
Consider U13A C22G G25C C27U C30G C55A A69U, for which the yeast fitness turned out to be 0.572.
Turning to U3C C29G G38A A43G G50A, the yeast fitness was at most 0.5.
